Reference: paper PMC3891043 (Canadian journal of chemistry, 2011)
Marks after values point to notes of the source that are not given here. Blank lines part the entries; values can stand above or below the molecule they belong to.

Test: Photolysis quantum yields
Format: physicochemical
Conditions: for Φdis, disappearance quantum yield (pHP diethyl phosphates) / Φdis, disappearance quantum yield (pHP acetates): λ = 300 nm; for Φdis, disappearance quantum yield (pHP acetates): 20% aq CH3CN or DMSO; for Photochemical reactivity: photolysis in unbuffered H2O
Summary of the method: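 Caged compound (1–9 mmol/L) plus internal standard (caffeine or 4-acetamidophenol) in water, buffer or solvent, in a quartz tube. Irradiated in a Rayonet carousel (two 15 W, 3000 Å Hg lamps), with ferrioxalate actinometry. Aliquots taken every 30 s up to 5 min, diluted and run on C18 LC-MS (water/methanol gradient with ammonium formate/formic acid), three injections each. Quantitation used calibration curves; Φ = concentration change / photons absorbed. 1H NMR in D2O confirmed products.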

[1] = 300 nm, pH 7.3, HEPES (0.01 mol/L) and LiClO4 (0.1 mol/L)
[2] = 300 nm, pH 8.2, HEPES (0.01 mol/L) and LiClO4 (0.1 mol/L)
[3] = unbuffered 18 MΩ Ultrapure H2O, conversion <2%

SMILES: CCOP(=O)(OCC)OCC(=O)c1ccc(O)c(OC)c1 [Compound 28, Diethyl (2-(4-hydroxy-3-methoxyphenyl)-2-oxoethyl) phosphate]
Φdis, disappearance quantum yield (pHP diethyl phosphates) (50% aq CH3CN): 0.39

Φapp, quantum yield for the appearance of GABA [1]: 0.17
Φapp, quantum yield for the appearance of rearranged acid [1]: 0.15
Φdis, quantum yield for the disappearance of pHP GABA [1]: 0.17
Φapp, quantum yield for the appearance of GABA [2]: 0.11
Φapp, quantum yield for the appearance of rearranged acid [2]: 0.09
Φdis, quantum yield for the disappearance of pHP GABA [2]: 0.11
Φapp, quantum yield for the appearance of GABA [3]: 0.14
Φapp, quantum yield for the appearance of rearranged acid [3]: 0.13
Φdis, quantum yield for the disappearance of pHP GABA [3]: 0.15
SMILES: Cc1cc(C(=O)COC(=O)CCCN)cc(C)c1O.O=C(O)C(F)(F)F [Compound 8, 4-(2-(4-Hydroxy-3,5-dimethylphenyl)-2-oxoethoxy)-4-oxobutan-1-aminium-2,2,2-trifluoroacetate]

Φapp, quantum yield for the appearance of GABA [1]: 0.16
Φapp, quantum yield for the appearance of rearranged acid [1]: 0.13
Φdis, quantum yield for the disappearance of pHP GABA [1]: 0.15
Φapp, quantum yield for the appearance of GABA [2]: 0.08
Φapp, quantum yield for the appearance of rearranged acid [2]: 0.06
Φdis, quantum yield for the disappearance of pHP GABA [2]: 0.08
Φapp, quantum yield for the appearance of GABA [3]: 0.14
Φapp, quantum yield for the appearance of rearranged acid [3]: 0.13
Φdis, quantum yield for the disappearance of pHP GABA [3]: 0.15
SMILES: Cc1cc(C(=O)COC(=O)CCCN)ccc1O.O=C(O)C(F)(F)F [Compound 6, 4-(2-(4-Hydroxy-3-methylphenyl)-2-oxoethoxy)-4-oxobutan-1-aminium-2,2,2-trifluoroacetate]

SMILES: CCOP(=O)(OCC)OCC(=O)c1ccc(O)c(C(C)=O)c1 [Compound 32, 2-(3-Acetyl-4-hydroxyphenyl)-2-oxoethyl diethyl phosphate]
Φdis, disappearance quantum yield (pHP diethyl phosphates) (50% aq CH3CN): 0.03

Φdis, disappearance quantum yield (pHP acetates): 0.08
SMILES: CC(=O)OCC(=O)c1ccc(O)c(C#N)c1 [Compound 26, 2-(3-Cyano-4-hydroxyphenyl)-2-oxoethyl acetate]

SMILES: NCCCC(=O)OCC(=O)c1ccc(O)c([N+](=O)[O-])c1.O=C(O)C(F)(F)F [Compound 12, 4-(2-(4-Hydroxy-3-nitrophenyl)-2-oxoethoxy)-4-oxobutan-1-aminium-2,2,2-trifluoroacetate]
Photochemical reactivity: Note: NA, not available. All runs were low conversions to products (<2%). Standard deviations are <±0.02. 3-NO2 (12), 3-OH (4), and 2-OH (5) did not react under these conditions and are omitted. Unbuffered 18 MΩ Ultrapure H2O was used.

Φdis, disappearance quantum yield (pHP acetates): 0.17
SMILES: CC(=O)OCC(=O)c1ccc(O)cc1C#N [Compound 25, 2-(2-Cyano-4-hydroxyphenyl)-2-oxoethyl acetate]

SMILES: NCCCC(=O)OCC(=O)c1ccc(O)cc1O.O=C(O)C(F)(F)F [Compound 5, 4-(2-(2,4-Dihydroxyphenyl)-2-oxoethoxy)-4-oxobutan-1-aminium-2,2,2-trifluoroacetate]
Photochemical reactivity: Note: NA, not available. All runs were low conversions to products (<2%). Standard deviations are <±0.02. 3-NO2 (12), 3-OH (4), and 2-OH (5) did not react under these conditions and are omitted. Unbuffered 18 MΩ Ultrapure H2O was used.

SMILES: NCCCC(=O)OCC(=O)c1ccc(O)c(O)c1.O=C(O)C(F)(F)F [Compound 4, 4-(2-(3,4-Dihydroxyphenyl)-2-oxoethoxy)-4-oxobutan-1-aminium-2,2,2-trifluoroacetate]
Photochemical reactivity: Note: NA, not available. All runs were low conversions to products (<2%). Standard deviations are <±0.02. 3-NO2 (12), 3-OH (4), and 2-OH (5) did not react under these conditions and are omitted. Unbuffered 18 MΩ Ultrapure H2O was used.

SMILES: CCOP(=O)(OCC)OCC(=O)c1cc(OC)c(O)c(OC)c1 [Compound 29, Diethyl (2-(4-hydroxy-3,5-dimethoxyphenyl)-2-oxoethyl) phosphate]
Φdis, disappearance quantum yield (pHP diethyl phosphates) (50% aq CH3CN): 0.44 ^d
Φdis, disappearance quantum yield (λ = 350 nm, 50% aq CH3CN): d Φdis = 0.13 at λ = 350 nm.
